Results on 23 compounds are retold here after ChEMBL document CHEMBL1151831, “Acylated iridoids with cytotoxicity from Valeriana jatamansi” (J Nat Prod, 2009).

A value given as a limit tells only on which side of the number the result lay.

Type in all cases: functional, cell-based
Test [1] is described as follows: Cytotoxicity against human PC3M cells after 24 hrs by MTT assay. To be noted: PC-3M. The procedure, abridged: (§1)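 Human cancer lines from ATCC, seeded at 3000 cells per well and exposed 24 h later to a range of concentrations for 24 h. MTT was then added, plates were incubated a further 24 h, and viability was read as absorbance at 570 nm. IC50 values were calculated from the readings.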
Background: Formazan colour is commonly taken as a measure of viable cells.

The subject of test [2] is A549. Kind of test: Cytotoxicity against human A549 cells after 24 hrs by MTT assay. The following applies: A549, 24 h. The procedure, abridged: as §1
Test [3] has as its system HCT-8. In words: Cytotoxicity against human HCT8 cells after 24 hrs by MTT assay. To be noted: HCT-8, 24 h. The gist of the method:
as §1

The subject of test [4] is Bel-7402. In words: Cytotoxicity against human Bel7402 cells after 24 hrs by MTT assay. To be noted: Bel-7402, 24 h. The gist of the method: as §1

The IC50 is the concentration that inhibits the measured activity by half. Read a low IC50 as higher potency. As to `CC(=O)O[C@H]1C[C@]2(O)C(COC(=O)C(OC(=O)CC(C)C)C(C)C)=CO[C@@H](OC(=O)CC(C)C)[C@@H]2[C@@]12CO2` (stereo partly specified), the 50% inhibitory concentration (IC50) in test [1] was found to be 1.9 µM; in test [2], 7.4 µM; in test [3], 2.5 µM; in test [4], 4 µM.
For the compound `CC(=O)O[C@H]1C[C@]2(O)C(COC(=O)CC(C)C)=CO[C@@H](OC(=O)CC(C)C)[C@@H]2[C@@]12CO2`, the IC50 in test [1] turned out to be 2.2 µM; in test [2], 7 µM; in test [3], 1.5 µM; in test [4], 2.3 µM.
Take `CC(=O)OCC1=CO[C@@H](OC(=O)CC(C)C)[C@H]2C1=C[C@H](OC(=O)CC(C)C)[C@]2(O)COC(C)=O`: the IC50 in test [1] is greater than 10 µM; in test [2], 8.6 µM; in test [3], greater than 10 µM; in test [4], greater than 10 µM.
Consider `CC(=O)OCC1=CO[C@@H](OC(=O)CC(C)C)[C@H]2C1=C[C@H](OC(=O)CC(C)(C)OC(C)=O)[C@]21CO1` [ACEVALTRATE], for which the IC50 in test [1] worked out at 1.4 µM; in test [2], 2.9 µM; in test [3], 1 µM; in test [4] it was 1.7 µM.
As for `CC(=O)OC[C@]1(O)[C@H]2[C@H](OC(=O)CC(C)C)OC=C(COC(=O)CC(C)C)[C@H]2C[C@@H]1OC(C)=O` [DIDROVALTRATE ACETOXY HYDRIN], the 50% inhibitory concentration (IC50) in test [1] was found to be 1.6 µM; in test [2], 3 µM; in test [3] it was 2.6 µM; in test [4], 4.4 µM.
For `CC(=O)O[C@H]1C[C@@H]2C(COC(=O)CC(C)C)=CO[C@@H](OC(=O)CC(C)C)[C@@H]2[C@@]12CO2` [DIDROVALTRATE], the half-maximal inhibitory concentration (IC50) was 3.8 µM in test [1], greater than 10 µM in test [2], 6.6 µM in test [3] and 7.5 µM in test [4].
In the case of `CC(=O)O[C@H]1C[C@]2(O)C(COC(=O)C(OC(=O)CC(C)C)C(C)C)=CO[C@@H](OC(=O)CC(C)C)[C@@H]2[C@@]1(O)COC(=O)CC(C)(C)OC(C)=O` (stereo partly specified) [JATAMANVALTRATE A], the concentration for half-maximal inhibition (IC50) is 5.3 µM in test [1], greater than 10 µM in test [2], greater than 10 µM in test [3] and greater than 10 µM in test [4].
With `CC(=O)O[C@H]1C[C@]2(O)C(COC(=O)C(OC(=O)CC(C)C)C(C)C)=CO[C@@H](OC(=O)CC(C)C)[C@@H]2[C@@]1(O)COC(=O)CC(C)C` (stereo partly specified) [JATAMANVALTRATE B], the IC50 in test [1] is 3.9 µM; in test [2], greater than 10 µM; in test [3], 6.2 µM; in test [4], greater than 10 µM.
In the case of `CC(=O)OC[C@@]1(O)[C@@H](OC(C)=O)C[C@]2(O)C(COC(=O)C(OC(=O)CC(C)C)C(C)C)=CO[C@@H](OC(=O)CC(C)C)[C@H]12` (stereo partly specified) [JATAMANVALTRATE C], the IC50 in test [1], in test [2], in test [3] and in test [4] was greater than 10 µM each time.
With `CC(=O)O[C@H]1C[C@]2(O)C(COC(=O)C(OC(=O)CC(C)C)C(C)C)=CO[C@@H](OC(=O)CC(C)C)[C@@H]2[C@@]1(O)COC(=O)c1ccccc1O` (stereo partly specified) [JATAMANVALTRATE D], the concentration for half-maximal inhibition (IC50) in test [1] was 3.8 µM; in test [2], greater than 10 µM; in test [3], 4.5 µM; in test [4], 9.7 µM.
On the same counts, the results for `COC[C@@]1(O)[C@@H](OC(C)=O)C[C@]2(O)C(COC(=O)C(OC(=O)CC(C)C)C(C)C)=CO[C@@H](OC(=O)CC(C)C)[C@H]12` (stereo partly specified) [JATAMANVALTRATE E] are greater than 10 µM, greater than 10 µM, 9.7 µM and 8.5 µM.
With `CC(=O)O[C@H]1C[C@@H]2C(COC(=O)CC(C)C)=CO[C@@H](OC(=O)CC(C)C)[C@@H]2[C@@]1(O)COC(=O)CC(C)(C)OC(C)=O` [JATAMANVALTRATE F], the IC50 was 4.3 µM in test [1], greater than 10 µM in test [2], greater than 10 µM in test [3] and 8.8 µM in test [4].
Take `CC(=O)OC[C@]1(O)[C@H]2[C@H](OC(=O)CC(C)C)OC=C(COC(=O)CC(C)C)[C@H]2C[C@@H]1O` [JATAMANVALTRATE G]: the IC50 in test [1] is 5.6 µM; in test [2] it was greater than 10 µM; in test [3], greater than 10 µM; in test [4], 5.9 µM.
For `CC(=O)O[C@H]1C[C@@H]2C(COC(=O)CC(C)C)=CO[C@@H](OC(=O)CC(C)C)[C@@H]2[C@@]1(O)CO` [JATAMANVALTRATE H], the IC50 was 5.2 µM in test [1], greater than 10 µM in test [2], greater than 10 µM in test [3] and greater than 10 µM in test [4].
`CC(=O)O[C@H]1C=C2C(COC(=O)CC(C)C)=CO[C@@H](OC(=O)CC(C)C)[C@@H]2[C@@]1(O)COC(=O)c1ccccc1O` [JATAMANVALTRATE I]: the IC50 in test [1] is 3.9 µM; in test [2] it was greater than 10 µM; in test [3], 9.7 µM; in test [4], greater than 10 µM.
Consider `CC(=O)OCC1=CO[C@@H](OC(=O)CC(C)C)[C@H]2C1=C[C@H](O)[C@]2(O)COC(=O)CC(C)C` [JATAMANVALTRATE J], for which the IC50 in test [1] was 5.8 µM; in test [2], greater than 10 µM; in test [3], greater than 10 µM; in test [4], greater than 10 µM.
As to `CC(=O)OCC1=CO[C@@H](OC(=O)CC(C)C)[C@H]2C1=C[C@H](OC(=O)CC(C)C)[C@]2(O)CO` [JATAMANVALTRATE K], the IC50 is 5 µM in test [1], greater than 10 µM in test [2], greater than 10 µM in test [3] and 7.1 µM in test [4].
As for `CC(C)CC(=O)OC(C(=O)OCC1=CO[C@@H](OC(=O)CC(C)C)[C@@H]2[C@@]3(CO3)[C@@H](O)C[C@]12O)C(C)C` (stereo partly specified) [JATAMANVALTRATE L], the IC50 in test [1] was 3.4 µM; in test [2], greater than 10 µM; in test [3], greater than 10 µM; in test [4], 7.6 µM.
For the compound `CCOCC1=CO[C@@H](OC(=O)CC(C)C)[C@@H]2[C@@]3(CO3)[C@@H](OC(C)=O)C[C@]12O` [JATAMANVALTRATE M], the half-inhibitory concentration (IC50) is 6.3 µM in test [1], greater than 10 µM in test [2], greater than 10 µM in test [3] and greater than 10 µM in test [4].
For the compound `CC(=O)O[C@H]1C(=O)[C@@]2(C)[C@H]([C@H](OC(=O)c3ccccc3)[C@]3(O)C[C@H](OC(=O)[C@H](O)[C@@H](NC(=O)c4ccccc4)c4ccccc4)C(C)=C1C3(C)C)[C@]1(OC(C)=O)CO[C@@H]1C[C@@H]2O` [PACLITAXEL], the 50% inhibitory concentration (IC50) in test [1] worked out at 0.027 µM; in test [2], 0.0052 µM; in test [4], 0.095 µM.
As for `CC(=O)O[C@H]1C[C@]2(O)C(COC(=O)C(OC(=O)CC(C)C)C(C)C)=CO[C@@H](OC(=O)CC(C)C)[C@@H]2[C@@]1(O)COC(=O)C(OC(=O)CC(C)C)C(C)C` (stereo partly specified) [VALERIOTETRATE A], the half-inhibitory concentration (IC50) was 3.1 µM in test [1], greater than 10 µM in test [2], 8.2 µM in test [3] and 9.9 µM in test [4].
Turning to `CC(=O)OC[C@]1(O)[C@H]2[C@H](OC(=O)CC(C)C)OC=C(COC(=O)C(OC(=O)CC(C)C)C(C)C)[C@@]2(O)C[C@@H]1O` (stereo partly specified) [VALERIOTRIATE B], the IC50 in test [1] was 3.9 µM; in test [2] it was greater than 10 µM; in test [3] it was greater than 10 µM; in test [4], greater than 10 µM.
Consider `CC(=O)OCC1=CO[C@@H](OC(=O)CC(C)C)[C@H]2C1=C[C@H](OC(=O)CC(C)C)[C@]21CO1` [VALTRATE], for which the IC50 was determined as 1.6 µM in test [1], 3.7 µM in test [2], 1.8 µM in test [3] and 6.1 µM in test [4].
